In ChEMBL document CHEMBL1926655, “Electron-donating para-methoxy converts a benzamide-isoquinoline derivative into a highly Sigma-2 receptor selective ligand” (Bioorg Med Chem, 2011):
The source made the active and inactive calls. No cut-off for these calls is given here.

Experiments:
RT-4 = experiment: Displacement of [125I]IAF from sigma 2 receptor in human RT4 cells at 10 uM after 30 mins preincubation by photoaffinity labeling experiment; type: cell-based
In short: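 Fresh membranes from sonicated RT4 human bladder papilloma cells (200 μg protein per reaction) preincubated with compound in 50 mM Tris pH 7.4, 30 min, 32°C. Then 1 nM [¹²⁵I]-IAF (final 1% ethyl acetate) added for 30 min at 32°C, photoactivated 6 sec with mercury lamp, quenched in SDS/β-mercaptoethanol sample buffer; labeled receptor bands examined.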

Rattus norvegicus = species on record: Rattus norvegicus; experiment: Selectivity ratio of Ki for rat sigma 1 receptor to Ki for rat sigma 2 receptor
In short: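 Ratio of Ki values from rat liver membrane competition binding: σ1 with 10 nM [³H]-(+)-pentazocine, σ2 with 10 nM [³H]-DTG plus 100 nM (+)-pentazocine; 1.5 h at 32°C, filtration and scintillation counting, Ki by Cheng-Prusoff.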

[1] = target: Sigma non-opioid intracellular receptor 1 (Rattus norvegicus, UniProt Q9R0C9); experiment: Displacement of (+)-[3H]pentazocine from sigma 1 receptor in rat liver membrane after 1.5 hrs by scintillation counting; type: cell membranes
Sigma non-opioid intracellular receptor 1, sequence (Q9R0C9 whole entry): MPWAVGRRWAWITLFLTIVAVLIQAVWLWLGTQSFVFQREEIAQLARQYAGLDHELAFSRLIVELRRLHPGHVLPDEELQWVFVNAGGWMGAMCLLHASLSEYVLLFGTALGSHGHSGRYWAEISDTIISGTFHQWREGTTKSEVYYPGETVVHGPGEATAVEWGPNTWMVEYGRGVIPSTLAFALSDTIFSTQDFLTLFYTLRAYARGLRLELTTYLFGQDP
In short: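 Rat liver membranes (~50 μg total protein per reaction) incubated with 10 nM [³H]-(+)-pentazocine and serial dilutions of compound (stocks in DMSO) for 1.5 h at 32°C. […] Filtered through polyethyleneimine-pretreated GF/B filters, bound radioactivity counted by liquid scintillation. One-site competition fit, Ki by Cheng-Prusoff.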

[2] = Displacement of [3H]ditolylguanidine from sigma 2 receptor in rat liver membrane after 1.5 hrs by scintillation counting in presence of sigma 1 blocker (+)-pentazocine; type: cell membranes
In short: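 Rat liver membranes (~50 μg total protein per reaction) in 50 mM Tris-HCl pH 8.0 with 10 nM [³H]-DTG plus 100 nM cold (+)-pentazocine to mask σ1 sites. […] Filtration on PEI-pretreated GF/B, scintillation counting, one-site competition fit, Ki via Cheng-Prusoff.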

Compound	Activity (RT-4)	Ratio Ki (Rattus norvegicus)	Ki [1]	Ki [2]
O=C(CCCN1CCC(O)(c2ccc(Cl)cc2)CC1)c1ccc(F)cc1	Active			
COc1cccc(C(=O)NCCCCN2CCc3ccc([N+](=O)[O-])cc3C2)c1O		2.8	11.2 µM	4 µM
COc1ccc(C(=O)NCCCCN2CCc3ccc([N+](=O)[O-])cc3C2)c(OC)c1OC		385	10.3 µM	0.0268 µM
COc1cc2c(cc1OC)CN(CCCCNC(=O)c1cccc([N+](=O)[O-])c1)CC2			1210 µM	> 10000 µM
COc1cc2c(cc1OC)CN(CCCCNC(=O)c1ccccc1)CC2			> 10000 µM	5.29 µM
COc1cc2c(cc1OC)CN(CCCCNC(=O)c1cccc(OC)c1O)CC2		48.4	67.8 µM	1.4 µM
COc1c(I)ccc(C(=O)NCCCCN2CCc3ccc([N+](=O)[O-])cc3C2)c1O		86.2	74.7 µM	0.867 µM
COc1cccc(C(=O)NCCCCN2CCc3ccc([N+](=O)[O-])cc3C2)c1OC	inactive	0.61	7.87 µM	12.9 µM
COc1cc2c(cc1OC)CN(CCCCNC(=O)c1ccc([N+](=O)[O-])cc1)CC2		0.096	14.7 µM	152 µM
O=C1c2ccccc2C(=O)N1CCCCN1CCc2ccc([N+](=O)[O-])cc2C1	Active	4.12	0.0875 µM	0.0213 µM
